# Data: ChEMBL document CHEMBL3046529, “Chiral gamma-aryl-1H-1,2,4-triazole derivatives as highly potential antifungal agents: Design, synthesis, structure, and in vitro fungicidal activities” (J Agric Food Chem, 2008)
# Experiments:
# Fusarium oxysporum [1] = test: In vitro fungicidal activity against Fusarium oxysporum assessed as mycelial growth inhibition at 100 mg/l at 26 degC after 48 hr by agar diffusion assay; format: functional; conditions: read-out: GI
# Procedure, shortened: (§1)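 Compound is dissolved in DMF and added aseptically to autoclaved agar that has cooled to about 45-50 °C, giving 100 mg/L in the medium. Solvent never exceeds […]. Plain medium is the blank. A 5 mm mycelial plug, cut from the margin of an actively growing colony, goes in the plate centre. Three replicate plates are sealed and kept at 26 °C in darkness. Colony diameter is read at 48 h. Inhibition % = (control − treated diameter)/control diameter.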
# Fusarium graminearum [2] = test: In vitro fungicidal activity against Fusarium graminearum assessed as mycelial growth inhibition at 100 mg/l at 26 degC after 48 hr by agar diffusion assay; format: functional; conditions: read-out: GI; procedure, shortened: as §1
# Rhizoctonia solani [3] = test: In vitro fungicidal activity against Rhizoctonia solani assessed as mycelial growth inhibition at 100 mg/l at 26 degC after 48 hr by agar diffusion assay; format: functional; conditions: read-out: GI; procedure, shortened: as §1
# Dothiorella gregaria [4] = test: In vitro fungicidal activity against Dothiorella gregaria assessed as mycelial growth inhibition at 100 mg/l at 26 degC after 48 hr by agar diffusion assay; format: functional; conditions: read-out: GI; procedure, shortened: as §1
# Colletotrichum gossypii [5] = test: In vitro fungicidal activity against Colletotrichum gossypii assessed as mycelial growth inhibition at 100 mg/l at 26 degC after 48 hr by agar diffusion assay; format: functional; conditions: read-out: GI; procedure, shortened: as §1
# Botrytis cinerea [6] = test: In vitro fungicidal activity against Botryotinia fuckeliana assessed as mycelial growth inhibition at 100 mg/l at 26 degC after 48 hr by agar diffusion assay; format: functional; conditions: read-out: GI; procedure, shortened: as §1
# Botrytis cinerea [7] = test: In vitro fungicidal activity against Botryotinia fuckeliana assessed as mycelial growth inhibition at 26 degC after 48 hr by agar diffusion assay; format: functional, organism-based
# Fusarium graminearum [8] = test: In vitro fungicidal activity against Fusarium graminearum assessed as mycelial growth inhibition at 50 mg/l at 26 degC after 48 hr by agar diffusion assay; format: functional; conditions: read-out: GI
# Fusarium oxysporum [9] = test: In vitro fungicidal activity against Fusarium oxysporum assessed as mycelial growth inhibition at 50 mg/l at 26 degC after 48 hr by agar diffusion assay; format: functional; conditions: read-out: GI
# Colletotrichum gossypii [10] = test: In vitro fungicidal activity against Colletotrichum gossypii assessed as mycelial growth inhibition at 26 degC after 48 hr by agar diffusion assay; format: functional, organism-based
# Dothiorella gregaria [11] = test: In vitro fungicidal activity against Dothiorella gregaria assessed as mycelial growth inhibition at 26 degC after 48 hr by agar diffusion assay; format: functional, organism-based
# Botrytis cinerea [12] = test: In vitro fungicidal activity against Botryotinia fuckeliana assessed as mycelial growth inhibition at 50 mg/l at 26 degC after 48 hr by agar diffusion assay; format: functional; conditions: read-out: GI
# Fusarium graminearum [13] = test: In vitro fungicidal activity against Fusarium graminearum assessed as mycelial growth inhibition at 26 degC after 48 hr by agar diffusion assay; format: functional, organism-based
# Dothiorella gregaria [14] = test: In vitro fungicidal activity against Dothiorella gregaria assessed as mycelial growth inhibition at 50 mg/l at 26 degC after 48 hr by agar diffusion assay; format: functional; conditions: read-out: GI
# Fusarium oxysporum [15] = test: In vitro fungicidal activity against Fusarium oxysporum assessed as mycelial growth inhibition at 26 degC after 48 hr by agar diffusion assay; format: functional, organism-based
# Colletotrichum gossypii [16] = test: In vitro fungicidal activity against Colletotrichum gossypii assessed as mycelial growth inhibition at 50 mg/l at 26 degC after 48 hr by agar diffusion assay; format: functional; conditions: read-out: GI
# Rhizoctonia solani [17] = test: In vitro fungicidal activity against Rhizoctonia solani assessed as mycelial growth inhibition at 50 mg/l at 26 degC after 48 hr by agar diffusion assay; format: functional; conditions: read-out: GI
# Rhizoctonia solani [18] = test: In vitro fungicidal activity against Rhizoctonia solani assessed as mycelial growth inhibition at 26 degC after 48 hr by agar diffusion assay; format: functional, organism-based
Compound,inhibition of growth at 100 µg/mL (Fusarium oxysporum [1]) [%],inhibition of growth at 100 µg/mL (Fusarium graminearum [2]) [%],inhibition of growth at 100 µg/mL (Rhizoctonia solani [3]) [%],inhibition of growth at 100 µg/mL (Dothiorella gregaria [4]) [%],inhibition of growth at 100 µg/mL (Colletotrichum gossypii [5]) [%],inhibition of growth at 100 µg/mL (Botrytis cinerea [6]) [%],EC50 (Botrytis cinerea [7]) [µM],inhibition of growth at 50 µg/mL (Fusarium graminearum [8]) [%],inhibition of growth at 50 µg/mL (Fusarium oxysporum [9]) [%],EC50 (Colletotrichum gossypii [10]) [µM],EC50 (Dothiorella gregaria [11]) [µM],inhibition of growth at 50 µg/mL (Botrytis cinerea [12]) [%],EC50 (Fusarium graminearum [13]) [µM],inhibition of growth at 50 µg/mL (Dothiorella gregaria [14]) [%],EC50 (Fusarium oxysporum [15]) [µM],inhibition of growth at 50 µg/mL (Colletotrichum gossypii [16]) [%],inhibition of growth at 50 µg/mL (Rhizoctonia solani [17]) [%],EC50 (Rhizoctonia solani [18]) [µM]
CC[C@H](CCn1cncn1)c1ccccc1,60,60,80,81,70,52,,,,,,,,,,,,
CC[C@@H](CCn1cncn1)c1ccccc1,55,63,75,60,50,52,,,,,,,,,,,,
CC[C@H](CCn1cncn1)c1ccc(F)cc1,50,63,82,82,78,36,,,,,,,,,,,,
CC[C@@H](CCn1cncn1)c1ccc(F)cc1,60,56,85,75,65,52,,,,,,,,,,,,
CC[C@H](CCn1cncn1)c1ccc(Cl)cc1,91,76,85,93,97,94,,,,,,,,,,,,
CC[C@@H](CCn1cncn1)c1ccc(Cl)cc1,80,73,83,80,85,84,,,,,,,,,,,,
CC[C@H](CCn1cncn1)c1ccc(OC)cc1,65,66,60,82,55,30,,,,,,,,,,,,
CC[C@@H](CCn1cncn1)c1ccc(OC)cc1,40,42,73,45,50,30,,,,,,,,,,,,
CCC[C@H](CCn1cncn1)c1ccccc1,80,83,97,100,92,98,,,,,,,,,,,,
CCC[C@@H](CCn1cncn1)c1ccccc1,55,52,78,67,75,44,,,,,,,,,,,,
CCC[C@H](CCn1cncn1)c1ccc(F)cc1,82,85,90,100,95,71,,,,,,,,,,,,
CCC[C@@H](CCn1cncn1)c1ccc(F)cc1,73,83,86,83,90,94,,,,,,,,,,,,
CCC[C@H](CCn1cncn1)c1ccc(OC)cc1,90,66,78,90,80,60,,,,,,,,,,,,
CCC[C@@H](CCn1cncn1)c1ccc(OC)cc1,75,76,90,93,90,92,,,,,,,,,,,,
CCCC[C@H](CCn1cncn1)c1ccccc1,66,71,90,100,87,91,,,,,,,,,,,,
CCCC[C@@H](CCn1cncn1)c1ccccc1,74,71,87,96,82,91,,,,,,,,,,,,
CCCC[C@H](CCn1cncn1)c1ccc(F)cc1,100,95,100,100,100,100,61,89,99,61,15,100,66,100,112,100,99,36
CCCC[C@@H](CCn1cncn1)c1ccc(F)cc1,96,83,100,97,95,96,56,70,88,63,79,81,104,71,109,85,88,49
CCCC[C@H](CCn1cncn1)c1ccc(Cl)cc1,82,73,91,100,85,88,,,,,,,,,,,,
CCCC[C@@H](CCn1cncn1)c1ccc(Cl)cc1,78,69,84,97,85,94,,,,,,,,,,,,
CC(C)(C)C(=O)C(Oc1ccc(Cl)cc1)n1cncn1 (configuration not stated) [TRIADIMEFON],97,76,100,71,100,96,41,59,91,19,317,78,163,14,40,97,91,14
